{"source": "ChEMBL document CHEMBL1136149", "about": "“Design, synthesis and antimalarial activity of novel, quinoline-based, zinc metallo-aminopeptidase inhibitors” (Bioorg Med Chem Lett, 2003)", "key": {"Aminopeptidase N": {"target": "T1, Aminopeptidase N (Plasmodium falciparum FcB1/Columbia, UniProt O96935)", "T1 sequence (O96935 whole entry)": "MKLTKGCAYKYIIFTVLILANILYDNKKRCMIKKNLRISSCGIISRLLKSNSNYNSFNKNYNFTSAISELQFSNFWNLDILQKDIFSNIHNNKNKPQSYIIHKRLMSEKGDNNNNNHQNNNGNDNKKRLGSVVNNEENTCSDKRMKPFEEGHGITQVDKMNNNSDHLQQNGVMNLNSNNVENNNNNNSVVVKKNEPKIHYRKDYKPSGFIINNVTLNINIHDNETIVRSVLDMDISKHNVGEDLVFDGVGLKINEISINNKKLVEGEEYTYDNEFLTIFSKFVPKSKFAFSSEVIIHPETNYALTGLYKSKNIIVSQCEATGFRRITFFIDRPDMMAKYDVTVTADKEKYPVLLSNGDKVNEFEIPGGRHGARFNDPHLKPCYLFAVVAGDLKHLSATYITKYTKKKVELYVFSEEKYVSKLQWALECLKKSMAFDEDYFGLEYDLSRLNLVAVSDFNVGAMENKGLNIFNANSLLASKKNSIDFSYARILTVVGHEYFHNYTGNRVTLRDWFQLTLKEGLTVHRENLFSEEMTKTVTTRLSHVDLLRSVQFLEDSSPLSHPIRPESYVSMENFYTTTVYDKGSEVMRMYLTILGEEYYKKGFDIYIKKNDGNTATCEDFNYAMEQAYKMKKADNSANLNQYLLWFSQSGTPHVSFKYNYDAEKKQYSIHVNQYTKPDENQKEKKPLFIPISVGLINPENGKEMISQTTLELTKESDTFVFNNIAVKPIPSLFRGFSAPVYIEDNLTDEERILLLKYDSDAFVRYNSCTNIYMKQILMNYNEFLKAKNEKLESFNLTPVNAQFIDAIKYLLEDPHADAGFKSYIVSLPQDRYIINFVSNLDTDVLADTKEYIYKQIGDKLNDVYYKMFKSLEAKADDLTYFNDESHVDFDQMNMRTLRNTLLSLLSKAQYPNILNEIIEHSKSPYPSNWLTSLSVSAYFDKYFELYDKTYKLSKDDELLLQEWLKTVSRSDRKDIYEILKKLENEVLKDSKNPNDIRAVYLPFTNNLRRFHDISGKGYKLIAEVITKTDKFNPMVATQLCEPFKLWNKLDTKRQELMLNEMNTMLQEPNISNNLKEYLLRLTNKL", "assay": "Inhibitory activity for Plasmodium falciparum Zinc aminopeptidase"}, "Plasmodium falciparum [1]": {"tested_on": "Plasmodium falciparum", "assay": "Inhibitory activity against Plasmodium falciparum FcB1"}, "Plasmodium falciparum [2]": {"tested_on": "Plasmodium falciparum", "assay": "Inhibitory activity against Plasmodium falciparum Zinc-aminopeptidase PfA-M1 at 10 uM", "format": "functional", "outline": "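Native purified PfA-M1, diluted 10-fold in 25 mM Tris-HCl pH 7.4. Enzyme pre-incubated 10 min at rt with inhibitor (10 µM final, DMSO present), then Leu-pNA substrate added. Kinetics followed at 405 nm. Initial velocities normalized to the no-inhibitor control (Vmax). Single-point percent inhibition (Z' 0.82). Bestatin as reference.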"}}, "data": [{"smiles": "CC(C)CN(CCCN1CCN(CCCNc2ccnc3cc(Cl)ccc23)CC1)C(=O)CC(=O)NO", "values": [{"measurement": "IC50", "setting": "Aminopeptidase N", "result": 854, "unit": "nM"}, {"measurement": "IC50", "setting": "Plasmodium falciparum [1]", "result": 317, "unit": "nM"}]}, {"smiles": "O=C(O)CCC(=O)N(CCCN1CCN(CCCNc2ccnc3cc(Cl)ccc23)CC1)CC1CC1", "values": [{"measurement": "IC50", "setting": "Aminopeptidase N", "result": "> 10000", "unit": "nM"}, {"measurement": "IC50", "setting": "Plasmodium falciparum [1]", "result": 1380, "unit": "nM"}, {"measurement": "inhibition at 10 µM", "setting": "Plasmodium falciparum [2]", "result": 22, "unit": "%"}]}, {"smiles": "CC(C)CC(C(=O)NO)C(=O)N(CCCN1CCN(CCCNc2ccnc3cc(Cl)ccc23)CC1)CC(C)C", "note": "(centres undefined)", "values": [{"measurement": "IC50", "setting": "Plasmodium falciparum [1]", "result": 151, "unit": "nM"}]}, {"smiles": "NCCC(=O)N(CCCN1CCN(CCCNc2ccnc3cc(Cl)ccc23)CC1)CC1CC1", "values": [{"measurement": "IC50", "setting": "Aminopeptidase N", "result": 21000, "unit": "nM"}, {"measurement": "IC50", "setting": "Plasmodium falciparum [1]", "result": 398, "unit": "nM"}]}, {"smiles": "CC(C)C[C@H](NC(=O)[C@@H](O)[C@H](N)Cc1ccccc1)C(=O)O", "note": "[UBENIMEX]", "values": [{"measurement": "IC50", "setting": "Plasmodium falciparum [1]", "result": 29000, "unit": "nM"}]}]}
